Experimental data as given in ChEMBL document CHEMBL1123634, “Design, synthesis, and testing of potential antisickling agents. 10. (2,2-Dimethylchroman-6-yl)alkanoic acids” (1987).

Key:
Assay type in all cases: functional
Homo sapiens [1] = species: Homo sapiens; assay: Antigelling activity expressed as ratio of soluble sickle hemoglobin (HbS) of compound (g/dL) and that of control at 20 mM concentration
Summary of the method: (§1)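 Hofrichter-type solubility assay: HbS (final around 24 g/100 mL) incubated with drug at 5, 10, 20 and 40 mM, dithionite as deoxygenant. Drugs taken up as sodium salts (2 equiv NaHCO3) in 0.15 M phosphate buffer pH 7.4, 0.18 M stock, some with N-methylpiperazine added for solubility. Each spin run includes a no-drug dHbS control and a 40 mM phenylalanine control. Ratio is soluble HbS with drug (g/dL) over soluble HbS control (g/dL). Values are averages of duplicate runs.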

Homo sapiens [2] = species: Homo sapiens; assay: Antigelling activity expressed as ratio of soluble sickle hemoglobin (HbS) of compound (g/dL) and that of control at 10 mM concentration; summary of the method: as §1
Homo sapiens [3] = species: Homo sapiens; assay: Antigelling activity expressed as ratio of soluble sickle hemoglobin (HbS) of compound (g/dL) and that of control at 5 mM concentration.; summary of the method: as §1
Homo sapiens [4] = species: Homo sapiens; assay: Antigelling activity expressed as ratio of soluble sickle hemoglobin (HbS) of compound (g/dL) and that of control at 40 mM concentration.; summary of the method: as §1
Homo sapiens [5] = species: Homo sapiens; assay: Antigelling activity expressed as ratio of soluble sickle hemoglobin (HbS) of compound (g/dL) and that of control at 10 mM concentration.; summary of the method: as §1
Homo sapiens [6] = species: Homo sapiens; assay: Antigelling activity expressed as ratio of soluble sickle hemoglobin (HbS) of compound (g/dL) and that of control at 40 mM concentration; summary of the method: as §1
Homo sapiens [7] = species: Homo sapiens; assay: Antigelling activity expressed as ratio of soluble sickle hemoglobin (HbS) of compound (g/dL) and that of control at 20 mM concentration.; summary of the method: as §1
Homo sapiens [8] = species: Homo sapiens; assay: Antigelling activity expressed as ratio of soluble sickle hemoglobin (HbS) of compound (g/dL) and that of control at 5 mM concentration; summary of the method: as §1

| SMILES | Activity (Homo sapiens [1]) | Activity (Homo sapiens [2]) | Activity (Homo sapiens [3]) | Activity (Homo sapiens [4]) | Activity (Homo sapiens [5]) | Activity (Homo sapiens [6]) | Activity (Homo sapiens [7]) | Activity (Homo sapiens [8]) |
| --- | --- | --- | --- | --- | --- | --- | --- | --- |
| CC(C)(Oc1ccc(Cl)cc1)C(=O)O [CLOFIBRIC ACID] | 1.155 | 1.064 | 1.018 | 1.302 |  |  |  |  |
| N[C@@H](Cc1ccccc1)C(=O)O [PHENYLALANINE] |  |  |  |  | 1.048 | 1.178 | 1.093 | 1.036 |
| CC1(C)CCc2cc(CCC(=O)O)ccc2O1 | 1.164 | 1.077 | 1.045 |  |  | 1.297 |  |  |
| CC(C(=O)O)c1ccc2c(c1)CCC(C)(C)O2 (configuration not stated) | 1.095 | 1.028 | 1.011 |  |  | 1.21 |  |  |
| CC1(C)CCc2cc(C(=O)O)ccc2O1 | 1.108 | 1.043 |  | 1.226 |  |  |  | 1.044 |
| Cc1ccc(C)c(OCCCC(C)(C)C(=O)O)c1 [GEMFIBROZIL] | 1.117 |  |  |  | 1.073 | 1.234 |  | 1.04 |
| CC1(C)CCc2cc(CCCC(=O)O)ccc2O1 | 1.144 | 1.086 |  |  |  | 1.299 |  | 1.052 |
| CC(=O)OC(C/C(C)=C/C(=O)O)c1ccc2c(c1)CCC(C)(C)O2 (configuration not stated) |  | 1.03 | 1.01 |  |  | 1.188 | 1.085 |  |
